Active and inactive are the calls of the source. The rule behind the calls is not given here.
Experiments:
T47D [1] = assay: Induction of apoptosis in human T47D cells assessed as early apoptotic cells level at 1 uM incubated for 48 hrs by annexin V-FITC and propidium iodide staining based flow cytometry (reference value: 0.75%); type: functional
T47D [2] = assay: Induction of apoptosis in human T47D cells assessed as early apoptotic cells level at 0.5 uM incubated for 48 hrs by annexin V-FITC and propidium iodide staining based flow cytometry (reference value: 0.75%); type: functional
T47D [3] = assay: Induction of apoptosis in human T47D cells assessed as viable cells level at 1 uM incubated for 48 hrs by annexin V-FITC and propidium iodide staining based flow cytometry (reference value: 96%); type: functional
T47D [4] = assay: Induction of apoptosis in human T47D cells assessed as late apoptotic cells level at 5 uM incubated for 48 hrs by annexin V-FITC and propidium iodide staining based flow cytometry (reference value: 0.48%); type: functional
A549 [5] = assay: Growth inhibition of human A549 cells incubated for 72 hrs at 1 uM by CCK8 assay; type: functional; details: A549, 72 h, read-out: GI
Summary of the method: (§1)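 CCK8 viability assay on a panel of human cancer cell lines, with an initial screen at fixed concentrations of 1 µM and 10 µM.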

CDK4/Cyclin D3 = CDK4/Cyclin D3 (Homo sapiens, UniProt P11802); assay: Inhibition of human CDK4/CyclinD3 by enzymatic radiometric assay; type: protein-complex assay
CDK4/Cyclin D3, sequence (P11802 whole entry): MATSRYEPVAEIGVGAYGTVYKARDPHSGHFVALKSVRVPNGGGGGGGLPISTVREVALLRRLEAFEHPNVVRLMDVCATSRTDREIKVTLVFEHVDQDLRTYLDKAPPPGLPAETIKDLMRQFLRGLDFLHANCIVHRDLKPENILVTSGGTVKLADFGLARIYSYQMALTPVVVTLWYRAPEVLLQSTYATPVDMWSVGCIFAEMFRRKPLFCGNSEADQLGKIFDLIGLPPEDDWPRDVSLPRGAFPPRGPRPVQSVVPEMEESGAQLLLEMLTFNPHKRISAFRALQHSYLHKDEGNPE
CDK4/Cyclin D3, sequence (P30281 whole entry, further chain): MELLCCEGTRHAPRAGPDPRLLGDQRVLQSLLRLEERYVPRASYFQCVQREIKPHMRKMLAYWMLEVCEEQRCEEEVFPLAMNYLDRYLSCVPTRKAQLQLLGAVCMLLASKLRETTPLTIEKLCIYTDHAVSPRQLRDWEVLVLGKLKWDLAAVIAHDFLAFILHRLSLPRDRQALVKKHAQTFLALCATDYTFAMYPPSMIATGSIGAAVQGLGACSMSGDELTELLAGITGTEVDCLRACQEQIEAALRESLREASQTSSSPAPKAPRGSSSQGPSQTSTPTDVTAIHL
Summary of the method: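 CDK4 activity measured with the Eurofins KinaseProfiler. IC50 and inhibition values are means of two independent experiments.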

[6] = biological target: CDK18/Cyclin Y (Homo sapiens) (UniProt Q07002+Q8ND76); assay: Inhibition of human CDK18/CyclinY at 1 uM by enzymatic radiometric assay; type: protein-complex assay
Summary of the method: (§2)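 Kinase panel run through the Eurofins KinaseProfiler, with compound at a fixed 1 µM. Values are means of two independent experiments.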

T47D [7] = assay: Induction of apoptosis in human T47D cells assessed as early apoptotic cells level at 0.25 uM incubated for 48 hrs by annexin V-FITC and propidium iodide staining based flow cytometry (reference value: 0.75%); type: functional
T47D [8] = assay: Induction of apoptosis in human T47D cells assessed as viable cells level at 5 uM incubated for 48 hrs by annexin V-FITC and propidium iodide staining based flow cytometry (reference value: 96%); type: functional
[9] = biological target: CDK6/cyclin D3 (Homo sapiens) (UniProt P30281+Q00534); assay: Inhibition of human CDK6/CyclinD3 at 1 uM by enzymatic radiometric assay; type: protein-complex assay
T47D [10] = assay: Induction of apoptosis in human T47D cells assessed as late apoptotic cells level at 0.5 uM incubated for 48 hrs by annexin V-FITC and propidium iodide staining based flow cytometry (reference value: 0.48%); type: functional
T47D [11] = assay: Induction of apoptosis in human T47D cells assessed as viable cells level at 0.5 uM incubated for 48 hrs by annexin V-FITC and propidium iodide staining based flow cytometry (reference value: 96%); type: functional
4T1 = assay: Antitumor activity against mouse 4T1 cells xenografted in BALB/C mouse assessed as inhibition of tumor growth at 50 to 150 mg/kg/day, ip dosed for 21 consecutive days; type: functional, organism-based
Summary of the method: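 Cells implanted orthotopically into mammary fat pads of female BALB/c mice aged 6-8 weeks. Dosing began once tumours averaged 100 mm3: daily IP injection at 50, 100 or 150 mg/kg/day for 21 consecutive days, with a solvent control group. Tumour volume and body weight were followed, given as mean ± SD.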

[12] = biological target: CDK9/cyclin T1 (Homo sapiens) (UniProt O60563+P50750); assay: Inhibition of human CDK9/CyclinT1 at 1 uM by enzymatic radiometric assay; type: protein-complex assay
[13] = biological target: Cyclin-dependent kinase 1/cyclin B1 (Homo sapiens) (UniProt P06493+P14635); assay: Inhibition of human CDK1/CyclinB at 1 uM by enzymatic radiometric assay; type: protein-complex assay; summary of the method: as §2
Cyclin-dependent kinase 1/cyclin B1 (Homo sapiens), sequence (P06493 whole entry, looked up): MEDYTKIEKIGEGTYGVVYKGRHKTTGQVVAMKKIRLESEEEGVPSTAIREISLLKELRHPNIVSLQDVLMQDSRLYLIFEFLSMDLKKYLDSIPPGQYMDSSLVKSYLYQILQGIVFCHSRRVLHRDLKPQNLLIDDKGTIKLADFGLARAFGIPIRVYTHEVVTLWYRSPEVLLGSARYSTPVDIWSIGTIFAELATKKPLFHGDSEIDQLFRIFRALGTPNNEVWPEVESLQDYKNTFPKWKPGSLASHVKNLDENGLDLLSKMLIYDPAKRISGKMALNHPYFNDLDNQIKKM
Cyclin-dependent kinase 1/cyclin B1 (Homo sapiens), sequence (P14635 whole entry, looked up): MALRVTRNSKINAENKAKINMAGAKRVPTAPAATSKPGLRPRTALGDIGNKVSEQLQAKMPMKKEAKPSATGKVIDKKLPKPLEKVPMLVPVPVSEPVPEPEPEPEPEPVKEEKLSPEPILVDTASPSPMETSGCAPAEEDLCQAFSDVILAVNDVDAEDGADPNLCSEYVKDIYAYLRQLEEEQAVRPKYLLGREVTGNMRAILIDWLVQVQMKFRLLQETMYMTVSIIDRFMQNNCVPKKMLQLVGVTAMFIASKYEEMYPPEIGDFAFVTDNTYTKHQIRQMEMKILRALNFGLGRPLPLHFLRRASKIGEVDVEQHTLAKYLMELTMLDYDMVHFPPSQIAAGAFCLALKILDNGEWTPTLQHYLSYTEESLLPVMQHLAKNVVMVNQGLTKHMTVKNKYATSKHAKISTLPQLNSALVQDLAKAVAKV

HeLa = assay: Growth inhibition of human HeLa cells incubated for 72 hrs at 1 uM by CCK8 assay; type: functional; details: read-out: GI; summary of the method: as §1
[14] = biological target: Cyclin-dependent kinase 2/cyclin E1 (Homo sapiens) (UniProt P24864+P24941); assay: Inhibition of human CDK2/CyclinE at 1 uM by enzymatic radiometric assay; type: protein-complex assay; summary of the method: as §2
T47D [15] = assay: Induction of apoptosis in human T47D cells assessed as viable cells level at 0.25 uM incubated for 48 hrs by annexin V-FITC and propidium iodide staining based flow cytometry (reference value: 96%); type: functional
A549 [16] = assay: Growth inhibition of human A549 cells incubated for 72 hrs by CCK8 assay; type: functional, cell-based; details: A549, 72 h
T47D [17] = assay: Induction of apoptosis in human T47D cells assessed as late apoptotic cells level at 0.25 uM incubated for 48 hrs by annexin V-FITC and propidium iodide staining based flow cytometry (reference value: 0.48%); type: functional
[18] = biological target: CDK3/Cyclin E (Homo sapiens) (UniProt P24864+Q00526); assay: Inhibition of human CDK3/CyclinE at 1 uM by enzymatic radiometric assay; type: protein-complex assay; summary of the method: as §2
CDK3/Cyclin E (Homo sapiens), sequence (P24864 whole entry, looked up): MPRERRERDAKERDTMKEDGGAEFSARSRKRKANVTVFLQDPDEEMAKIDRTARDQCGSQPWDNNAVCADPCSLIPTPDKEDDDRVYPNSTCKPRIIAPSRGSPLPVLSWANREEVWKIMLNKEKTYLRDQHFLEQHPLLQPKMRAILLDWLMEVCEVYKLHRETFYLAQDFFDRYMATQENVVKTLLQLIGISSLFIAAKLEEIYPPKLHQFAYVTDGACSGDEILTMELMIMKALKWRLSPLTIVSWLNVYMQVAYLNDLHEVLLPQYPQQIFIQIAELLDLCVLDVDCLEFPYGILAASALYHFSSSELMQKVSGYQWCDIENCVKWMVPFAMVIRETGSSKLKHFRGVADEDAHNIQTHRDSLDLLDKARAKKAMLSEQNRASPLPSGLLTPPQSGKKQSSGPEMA
CDK3/Cyclin E (Homo sapiens), sequence (Q00526 whole entry, looked up): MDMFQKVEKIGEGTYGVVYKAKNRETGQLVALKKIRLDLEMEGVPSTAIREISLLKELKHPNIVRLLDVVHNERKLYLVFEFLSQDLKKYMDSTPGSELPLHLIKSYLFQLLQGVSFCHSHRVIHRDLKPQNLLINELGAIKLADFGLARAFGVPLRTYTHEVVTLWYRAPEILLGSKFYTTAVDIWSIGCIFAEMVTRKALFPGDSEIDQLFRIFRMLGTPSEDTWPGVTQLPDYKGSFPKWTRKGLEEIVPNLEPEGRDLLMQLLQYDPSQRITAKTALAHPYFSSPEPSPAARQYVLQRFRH

[19] = biological target: Vascular endothelial growth factor receptor 2 (Homo sapiens, UniProt P35968); assay: Inhibition of human VEGFR2 by enzymatic radiometric assay
Vascular endothelial growth factor receptor 2, sequence (P35968 whole entry): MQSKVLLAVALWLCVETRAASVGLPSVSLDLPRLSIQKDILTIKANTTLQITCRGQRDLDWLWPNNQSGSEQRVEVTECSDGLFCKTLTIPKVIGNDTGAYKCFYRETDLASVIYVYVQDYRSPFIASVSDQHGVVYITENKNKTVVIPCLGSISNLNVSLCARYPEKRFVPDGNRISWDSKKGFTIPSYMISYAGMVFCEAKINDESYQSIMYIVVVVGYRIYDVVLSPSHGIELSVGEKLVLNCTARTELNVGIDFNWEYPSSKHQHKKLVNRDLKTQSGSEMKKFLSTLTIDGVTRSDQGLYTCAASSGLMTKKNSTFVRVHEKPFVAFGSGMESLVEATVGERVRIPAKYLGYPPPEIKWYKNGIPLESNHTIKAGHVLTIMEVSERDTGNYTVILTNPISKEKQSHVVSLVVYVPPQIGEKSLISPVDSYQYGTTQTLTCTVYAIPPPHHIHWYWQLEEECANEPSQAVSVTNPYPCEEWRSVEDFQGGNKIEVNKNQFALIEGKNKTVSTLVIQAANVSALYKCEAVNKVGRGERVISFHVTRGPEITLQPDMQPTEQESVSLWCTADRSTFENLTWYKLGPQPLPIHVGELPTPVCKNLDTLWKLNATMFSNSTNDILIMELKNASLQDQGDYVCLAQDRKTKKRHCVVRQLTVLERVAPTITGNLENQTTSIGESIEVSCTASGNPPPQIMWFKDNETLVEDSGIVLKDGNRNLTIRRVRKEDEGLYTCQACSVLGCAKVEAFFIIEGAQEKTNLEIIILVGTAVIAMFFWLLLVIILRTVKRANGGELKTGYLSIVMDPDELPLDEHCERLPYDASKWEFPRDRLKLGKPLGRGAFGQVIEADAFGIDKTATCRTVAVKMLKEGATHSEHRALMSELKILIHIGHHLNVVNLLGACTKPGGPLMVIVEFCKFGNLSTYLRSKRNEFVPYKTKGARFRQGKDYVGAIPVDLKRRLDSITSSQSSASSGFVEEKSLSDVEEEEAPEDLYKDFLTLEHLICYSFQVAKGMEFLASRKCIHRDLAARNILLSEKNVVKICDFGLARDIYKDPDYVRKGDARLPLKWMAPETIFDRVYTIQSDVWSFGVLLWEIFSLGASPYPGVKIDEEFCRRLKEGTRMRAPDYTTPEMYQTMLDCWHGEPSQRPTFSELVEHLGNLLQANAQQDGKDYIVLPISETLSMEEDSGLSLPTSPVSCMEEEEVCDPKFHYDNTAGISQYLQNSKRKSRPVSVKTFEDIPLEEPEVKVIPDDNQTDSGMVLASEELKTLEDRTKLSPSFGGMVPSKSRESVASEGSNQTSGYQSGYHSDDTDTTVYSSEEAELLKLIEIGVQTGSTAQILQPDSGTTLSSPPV
Summary of the method: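 IC50 was determined through a commercial kinase profiling service. Values are the mean of two independent experiments.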

T47D [20] = assay: Inhibition of cell migration of human T47D cells at 0.5 to 5 uM incubated for 16 hrs by transwell cell migration assay; type: functional, cell-based
Summary of the method: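 T47D cells were assayed by transwell migration. After 16 h incubation, migrated cells were counted by microscope in five random fields per chamber.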

OVCAR-5 = assay: Growth inhibition of human OVCAR5 cells incubated for 72 hrs at 1 uM by CCK8 assay; type: functional; details: OVCAR-5, 72 h, read-out: GI; summary of the method: as §1
A549 [21] = assay: Growth inhibition of human A549 cells incubated for 72 hrs at 10 uM by CCK8 assay; type: functional; details: A549, 72 h, read-out: GI; summary of the method: as §1
T47D [22] = assay: Induction of apoptosis in human T47D cells assessed as early apoptotic cells level at 5 uM incubated for 48 hrs by annexin V-FITC and propidium iodide staining based flow cytometry (reference value: 0.75%); type: functional
T47D [23] = assay: Induction of apoptosis in human T47D cells assessed as necrotic cells level at 5 uM incubated for 48 hrs by annexin V-FITC and propidium iodide staining based flow cytometry (reference value: 2.79%); type: functional
[24] = biological target: Cyclin-dependent kinase 5/CDK5 activator 1 (Homo sapiens) (UniProt Q00535+Q15078); assay: Inhibition of human CDK5/p35 at 1 uM by enzymatic radiometric assay; type: protein-complex assay
Cyclin-dependent kinase 5/CDK5 activator 1 (Homo sapiens), sequence (Q00535 whole entry): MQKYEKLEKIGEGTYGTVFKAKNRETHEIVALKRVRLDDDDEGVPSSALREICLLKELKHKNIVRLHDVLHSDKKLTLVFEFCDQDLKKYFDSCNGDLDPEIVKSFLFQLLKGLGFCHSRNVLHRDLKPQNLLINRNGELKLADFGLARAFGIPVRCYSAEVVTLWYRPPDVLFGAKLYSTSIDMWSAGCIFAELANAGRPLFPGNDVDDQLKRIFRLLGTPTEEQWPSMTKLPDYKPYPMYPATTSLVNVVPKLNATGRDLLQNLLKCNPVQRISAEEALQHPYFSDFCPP
Cyclin-dependent kinase 5/CDK5 activator 1 (Homo sapiens), sequence (Q15078 99-307 partner limits assumed): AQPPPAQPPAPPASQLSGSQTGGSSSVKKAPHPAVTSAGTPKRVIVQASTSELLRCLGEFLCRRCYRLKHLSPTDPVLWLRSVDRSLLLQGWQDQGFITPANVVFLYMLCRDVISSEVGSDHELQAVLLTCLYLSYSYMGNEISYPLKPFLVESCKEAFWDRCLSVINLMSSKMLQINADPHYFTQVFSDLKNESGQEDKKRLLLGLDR

SiHa = assay: Growth inhibition of human SiHa cells incubated for 72 hrs at 10 uM by CCK8 assay; type: functional; details: read-out: GI; summary of the method: as §1
T47D [25] = assay: Growth inhibition of human T47D cells incubated for 72 hrs at 10 uM by CCK8 assay; type: functional; details: read-out: GI; summary of the method: as §1
T47D [26] = assay: Induction of apoptosis in human T47D cells assessed as late apoptotic cells level at 1 uM incubated for 48 hrs by annexin V-FITC and propidium iodide staining based flow cytometry (reference value: 0.48%); type: functional
[27] = biological target: CDK4/Cyclin D3 (Homo sapiens) (UniProt P11802+P30281); assay: Inhibition of human CDK4/CyclinD3 at 1 uM by enzymatic radiometric assay; type: protein-complex assay; summary of the method: as §2
[28] = biological target: CDK7/Cyclin H/MNAT1 (Homo sapiens) (UniProt P51946+P50613+P51948); assay: Inhibition of human CDK7/CyclinH/MAT1 at 1 uM by enzymatic radiometric assay; type: protein-complex assay

Structure (SMILES): CN(C)C(=O)c1cc2cnc(Nc3ccc(NC(=O)C4(C(=O)Nc5ccc(F)cc5)CC4)cc3)nc2n1C1CCCC1
- Activity (T47D [1]): 3.16%
- Activity (T47D [2]): 0.65%
- Activity (T47D [3]): 90.5%
- Activity (T47D [4]): 5.29%
- inhibition of growth at 1 µM (A549 [5]): 86.6%
- IC50 (CDK4/Cyclin D3): 142 nM
- inhibition [6]: 6%
- Activity (T47D [7]): 0.52%
- Activity (T47D [8]): 85%
- inhibition [9]: 71%
- Activity (T47D [10]): 3.58%
- Activity (T47D [11]): 93.1%
- TGI (4T1): Dose-dependent effect
- inhibition [12]: 98%
- inhibition [13]: 73%
- inhibition of growth at 1 µM (HeLa): 49.8%
- inhibition [14]: 85%
- Activity (T47D [15]): 94.2%
- IC50 (A549 [16]): 456 nM
- Activity (T47D [17]): 3.28%
- inhibition [18]: 65%
- IC50 [19]: > 10000 nM
- inhibition (T47D [20]): Active
- inhibition of growth at 1 µM (OVCAR-5): 65.4%
- inhibition of growth at 10 µM (A549 [21]): 102%
- Activity (T47D [22]): 7.45%
- Activity (T47D [23]): 2.23%
- inhibition [24]: 81%
- inhibition of growth at 10 µM (SiHa): 98%
- inhibition of growth at 10 µM (T47D [25]): 105%
- Activity (T47D [26]): 4.98%
- inhibition [27]: 102%
- inhibition [28]: 7%
